Data: ChEMBL document CHEMBL1131243, “Structure-activity relationships of the 7-substituents of 5,4'-diamino-6,8,3'-trifluoroflavone, a potent antitumor agent” (J Med Chem, 1998)

Assays:
Mus musculus [1] = assay: Ratio of tumor growth rate of the drug-treated group relative to that of the control group at a dosw of 25 mg/kg; type: functional
In short: (§1)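 Female nude mice carried MCF-7 implants, with tumor growth stimulated by estradiol propionate given on the first dosing day. Mice with tumors of 25–200 mm³ were selected 20 days after transplantation (n = 5). Compound was given orally on days 0–4 and 7–11. Tumor length and width were measured on days 0, 4, 7, 11, 14 and 18. T/C is V/V0 treated over control; body weight change in %.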

HeLa = assay: In vitro cytotoxicity against HeLa S3 cell lines, treated for 3 days then uptake of neutral red dye was measured; type: functional, cell-based; details: Homo sapiens, 72 h
Mus musculus [2] = assay: Compound was tested for percentage Body weight change in vivo against MCF-7 cells implanted into Nude Mice, Dosage 25(mg/kg); type: functional, MCF7; in short: as §1
MCF7 = assay: In vitro cytotoxicity against MCF-7 cell lines, treated for 3 days then uptake of neutral red dye was measured; type: functional, cell-based; details: Homo sapiens, MCF7, 72 h
Mus musculus [3] = assay: Ratio of tumor growth rate of the drug-treated group relative to that of the control group at a dose of 25 mg/kg; type: functional; in short: as §1
Mus musculus [4] = assay: Ratio of tumor growth rate of the drug-treated group relative to that of the control group at a dose of 50 mg/kg; type: functional; in short: as §1
Mus musculus [5] = assay: Compound was tested for percentage Body weight change in vivo against MCF-7 cells implanted into Nude Mice, Dosage 50(mg/kg); type: functional, MCF7; in short: as §1
HeLa S3 (Homo sapiens) = assay: Compound was tested for in vitro Cytotoxicity against HeLa S3 cell lines which were treated for 3 days and uptake of neutral red dye was measured; details: HeLa S3, 72 h
Mus musculus [6] = assay: Compound was tested for percentage Body weight change in vivo against MCF-7 cells implanted into Nude Mice, Dosage 12.5(mg/kg); type: functional, MCF7; in short: as §1
Mus musculus [7] = assay: Ratio of tumor growth rate of the drug-treated group relative to that of the control group at a dose of 12.5 mg/kg; type: functional; in short: as §1
Mus musculus [8] = assay: Ratio of tumor growth rate of the drug-treated group relative to that of the control group at a dosw of 50 mg/kg; type: functional; in short: as §1
Mus musculus [9] = assay: Compound was tested for percentage Body weight change in vivo against MCF-7 cells implanted into Nude Mice, Dosage 25 (mg/kg); type: functional, MCF7; in short: as §1
Mus musculus [10] = assay: Ratio of tumor growth rate of the drug-treated group relative to that of the control group at a dose of 6.3 mg/kg; type: functional; in short: as §1
Mus musculus [11] = assay: Compound was tested for percentage Body weight change in vivo against MCF-7 cells implanted into Nude Mice, Dosage 6.3(mg/kg); type: functional, MCF7; in short: as §1
Mus musculus [12] = assay: Compound was tested for percentage Body weight change in vivo against MCF-7 cells implanted into Nude Mice, Dosage 3.1(mg/kg); type: functional, MCF7; in short: as §1
Mus musculus [13] = assay: Ratio of tumor growth rate of the drug-treated group relative to that of the control group at a dose of 3.1 mg/kg; type: functional; in short: as §1
Mus musculus [14] = assay: Ratio of tumor growth rate of the drug-treated group relative to that of the control group at a dosw of 6.3 mg/kg; type: functional; in short: as §1
Mus musculus [15] = assay: Compound was tested for percentage Body weight change in vivo against MCF-7 cells implanted into Nude Mice, Dosage (mg/kg); type: functional, MCF7; in short: as §1
Mus musculus [16] = assay: Compound was tested for percentage Body weight change in vivo against MCF-7 cells implanted into Nude Mice, Dosage 50 (mg/kg); type: functional, MCF7; in short: as §1
Mus musculus [17] = assay: Compound was tested for percentage Body weight change in vivo against MCF-7 cells implanted into Nude Mice, Dosage 63(mg/kg); type: functional, MCF7; details: in the assay text read “Dosage 6.3(mg/kg)” for “Dosage 63(mg/kg)”; in short: as §1
Mus musculus [18] = assay: Ratio of tumor growth rate of the drug-treated group relative to that of the control group at a dosw of 63 mg/kg; type: functional; details: dose 6.3 mg/kg; in the assay text read “6.3 mg/kg” for “63 mg/kg”; in short: as §1

Row | SMILES | IC50 (HeLa) | IC50 (MCF7) | further results
1 | CN(C)CCC(=O)OCc1c(F)c(N)c2c(=O)cc(-c3ccc(N)c(F)c3)oc2c1F | 11 µM | 0.019 µM | T/C min (Mus musculus [1]): 4.1%; Body weight change (Mus musculus [2]): -12%
2 | CN(C)CCCC(=O)OCc1c(F)c(N)c2c(=O)cc(-c3ccc(N)c(F)c3)oc2c1F | 4.5 µM | 0.029 µM | T/C min (Mus musculus [1]): 15%; Body weight change (Mus musculus [2]): -8.4%
3 | Nc1ccc(-c2cc(=O)c3c(N)c(F)c(CO)c(F)c3o2)cc1F | 24 µM | 0.062 µM | Body weight change (Mus musculus [2]): -4%; T/C min (Mus musculus [3]): 17%; T/C min (Mus musculus [4]): 1.6%; Body weight change (Mus musculus [5]): -6.7%
4 | CCCCc1c(F)c(N)c2c(=O)cc(-c3ccc(N)c(F)c3)oc2c1F | > 100 µM | 8.8 µM | –
5 | CS(=O)(=O)c1c(F)c(N)c2c(=O)cc(-c3ccc(N)c(F)c3)oc2c1F | > 100 µM | > 10 µM | –
6 | CCCCCC(=O)NCc1c(F)c(N)c2c(=O)cc(-c3ccc(N)c(F)c3)oc2c1F | – | 0.34 µM | IC50 (HeLa S3 (Homo sapiens)): > 100 µM; T/C min (Mus musculus [4]): 76%; Body weight change (Mus musculus [5]): 0%
7 | CN(C)c1c(F)c(N)c2c(=O)cc(-c3ccc(N)c(F)c3)oc2c1F | > 100 µM | 0.039 µM | Body weight change (Mus musculus [6]): -19%; T/C min (Mus musculus [7]): 39%
8 | Nc1ccc(-c2cc(=O)c3c(N)c(F)c(O)c(F)c3o2)cc1F | > 100 µM | > 10 µM | –
9 | CN(C)Cc1c(F)c(N)c2c(=O)cc(-c3ccc(N)c(F)c3)oc2c1F | 8.9 µM | 0.072 µM | T/C min (Mus musculus [1]): 16%; Body weight change (Mus musculus [2]): -17%
10 | CSc1c(F)c(N)c2c(=O)cc(-c3ccc(N)c(F)c3)oc2c1F | > 100 µM | 0.19 µM | –
11 | CN(C)CCCOCc1c(F)c(N)c2c(=O)cc(-c3ccc(N)c(F)c3)oc2c1F | 12 µM | > 10 µM | –
12 | COCc1c(F)c(N)c2c(=O)cc(-c3ccc(N)c(F)c3)oc2c1F | > 100 µM | 0.046 µM | T/C min (Mus musculus [8]): 89%; Body weight change (Mus musculus [5]): 0%
13 | COc1c(F)c(N)c2c(=O)cc(-c3ccc(N)c(F)c3)oc2c1F | 34 µM | 0.1 µM | –
14 | C[S+]([O-])c1c(F)c(N)c2c(=O)cc(-c3ccc(N)c(F)c3)oc2c1F (stereo not given) | > 100 µM | 2.5 µM | –
15 | Nc1ccc(-c2cc(=O)c3c(N)c(F)cc(F)c3o2)cc1F | > 100 µM | 0.04 µM | T/C min (Mus musculus [3]): 11%; Body weight change (Mus musculus [9]): -7.4%
16 | Nc1ccc(-c2cc(=O)c3c(N)c(F)c(N)c(F)c3o2)cc1F | 19 µM | 0.0077 µM | T/C min (Mus musculus [10]): 26%; Body weight change (Mus musculus [6]): -22%; Body weight change (Mus musculus [11]): -13%; Body weight change (Mus musculus [12]): 5.7%; T/C min (Mus musculus [7]): 18%; T/C min (Mus musculus [13]): 55%
17 | [N-]=[N+]=Nc1c(F)c(N)c2c(=O)cc(-c3ccc(N)c(F)c3)oc2c1F | 1.2 µM | 0.46 µM | –
18 | CCc1c(F)c(N)c2c(=O)cc(-c3ccc(N)c(F)c3)oc2c1F | > 100 µM | 0.13 µM | –

Row | SMILES | IC50 (HeLa) | IC50 (MCF7) | further results
19 | Nc1ccc(-c2cc(=O)c3c(N)c(F)c(C(=O)O)c(F)c3o2)cc1F | > 100 µM | > 10 µM | –
20 | CCCCCC(=O)OCc1c(F)c(N)c2c(=O)cc(-c3ccc(N)c(F)c3)oc2c1F | 34 µM | 0.16 µM | T/C min (Mus musculus [10]): 27%; Body weight change (Mus musculus [2]): -7.9%; T/C min (Mus musculus [3]): 0.8%; Body weight change (Mus musculus [6]): -8.4%; Body weight change (Mus musculus [11]): -5.9%; T/C min (Mus musculus [7]): 7.9%
21 | CCOC(=O)c1c(F)c(N)c2c(=O)cc(-c3ccc(N)c(F)c3)oc2c1F | > 100 µM | 1.4 µM | –
22 | CN(C)CC(=O)OCc1c(F)c(N)c2c(=O)cc(-c3ccc(N)c(F)c3)oc2c1F | 9.2 µM | 0.026 µM | Body weight change (Mus musculus [2]): -9%; T/C min (Mus musculus [14]): 68%; T/C min (Mus musculus [3]): 4%; T/C min (Mus musculus [4]): 1%; Body weight change (Mus musculus [11]): -4.8%; Body weight change (Mus musculus [5]): -11%
23 | Nc1ccc(-c2cc(=O)c3c(N)c(F)c(Br)c(F)c3o2)cc1F | > 100 µM | 0.16 µM | –
24 | CN(C)CCOc1c(F)c(N)c2c(=O)cc(-c3ccc(N)c(F)c3)oc2c1F | 1.5 µM | 1.4 µM | –
25 | Nc1ccc(-c2cc(=O)c3c(N)c(F)c(Cl)c(F)c3o2)cc1F | > 100 µM | 0.21 µM | –
26 | CCC(=O)OCc1c(F)c(N)c2c(=O)cc(-c3ccc(N)c(F)c3)oc2c1F | 69 µM | 0.13 µM | T/C min (Mus musculus [3]): 79%; Body weight change (Mus musculus [15]): -2.4%
27 | CC(=O)OCc1c(F)c(N)c2c(=O)cc(-c3ccc(N)c(F)c3)oc2c1F | 4.9 µM | 0.026 µM | Body weight change (Mus musculus [2]): -5.9%; T/C min (Mus musculus [3]): 6.1%; T/C min (Mus musculus [4]): 11%; Body weight change (Mus musculus [5]): -4.5%
28 | NCc1c(F)c(N)c2c(=O)cc(-c3ccc(N)c(F)c3)oc2c1F | 8.8 µM | 0.026 µM | T/C min (Mus musculus [8]): 1.1%; Body weight change (Mus musculus [2]): -8.5%; T/C min (Mus musculus [3]): 11%; Body weight change (Mus musculus [16]): -11%; Body weight change (Mus musculus [17]): -5.8%; T/C min (Mus musculus [18]): 60%
29 | CN(C)CCOCc1c(F)c(N)c2c(=O)cc(-c3ccc(N)c(F)c3)oc2c1F | 4.6 µM | > 10 µM | T/C min (Mus musculus [8]): 57%; Body weight change (Mus musculus [5]): -7.9%
30 | CCCCCCCCCC(=O)OCc1c(F)c(N)c2c(=O)cc(-c3ccc(N)c(F)c3)oc2c1F | > 100 µM | 0.1 µM | Body weight change (Mus musculus [2]): -5%; T/C min (Mus musculus [3]): 13%
31 | CCCCCCCCCCCCCCCCCC(=O)OCc1c(F)c(N)c2c(=O)cc(-c3ccc(N)c(F)c3)oc2c1F | > 100 µM | > 10 µM | Body weight change (Mus musculus [2]): -4.8%; T/C min (Mus musculus [3]): 20%
32 | CCCCCCc1c(F)c(N)c2c(=O)cc(-c3ccc(N)c(F)c3)oc2c1F | 21 µM | > 10 µM | –
33 | C[N+](C)(C)Cc1c(F)c(N)c2c(=O)cc(-c3ccc(N)c(F)c3)oc2c1F | 32 µM | 3.1 µM | –
34 | CCCOCc1c(F)c(N)c2c(=O)cc(-c3ccc(N)c(F)c3)oc2c1F | 78 µM | 1.2 µM | –
35 | CCCCCCOCc1c(F)c(N)c2c(=O)cc(-c3ccc(N)c(F)c3)oc2c1F | > 100 µM | 7.1 µM | –
36 | Cc1c(F)c(N)c2c(=O)cc(-c3ccc(N)c(F)c3)oc2c1F [AMINOFLAVONE] | > 100 µM | 0.013 µM | T/C min (Mus musculus [10]): 55%; Body weight change (Mus musculus [6]): -11%; Body weight change (Mus musculus [11]): -8.7%; T/C min (Mus musculus [7]): 11%
